Data set [1] deals with Candida albicans. Put plainly: Antifungal activity against drug resistant Candida albicans DF2672R after 24 hrs by two fold serial dilution method. It counts as functional. The method, boiled down: (§1)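 Candida grown on Sabouraud dextrose agar at 35 °C for 24 h, adjusted to ~5×10^3 CFU/mL. Two-fold dilutions from 100 to 0.78 μg/mL in Sabouraud dextrose broth, incubated at 35 °C for 24 h. MIC is the lowest concentration inhibiting growth by eye and by OD600. CLSI-based with minor modifications.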

The subject of data set [2] is Candida albicans. Put plainly: Antifungal activity against Candida albicans ATCC 10231 after 24 hrs by two fold serial dilution method. Format: functional. Particulars: ATCC 10231, 24 h. The method, boiled down:
as §1

The nature of data set [3]: Selectivity index, ratio of HC50 for New Zealand white rabbit RBC to MIC for Candida albicans ATCC 10231.
Data set [4] in a line: Dissociation constant, pKa of compound. Format: physicochemical.

Values after ≈ are worked out from the molar mass of the structure shown. Bounds are passed on as bounds.

For orientation: MIC means the least concentration at which growth counts as inhibited. A low value points to a more susceptible organism. The term pKa denotes the negative logarithm of the acid dissociation constant.

In the case of `CCC(C)n1ncn(-c2ccc(N3CCN(c4ccc(OCC5COC(Cn6cncn6)(c6ccc(Cl)cc6Cl)O5)cc4)CC3)cc2)c1=O` (configuration not stated) [ITRACONAZOLE], the MIC against Candida albicans [1] worked out at 6.25 µg/mL (≈ 8.86 µM).

Turning to `Clc1ccc(COC(Cn2ccnc2)c2ccc(Cl)cc2Cl)c(Cl)c1` (configuration not stated) [MICONAZOLE], the MIC with Candida albicans [1] came out at 0.39 µg/mL (≈ 0.937 µM).

Consider `CCCCCCNCC(O)COc1cc2oc3cc(OCC(O)CNCCCCCC)c(OC)c(CC=C(C)C)c3c(=O)c2c(O)c1CC=C(C)C` (configuration not stated), for which the MIC against Candida albicans [2] and in the data set with Candida albicans [1] was 12.5 µg/mL (≈ 17.2 µM) throughout. The Selectivity Index in data set [3] turned out to be 27.5.

Consider `COc1c(OCC(O)CNCCNCCN)cc2oc3cc(OCC(O)CNCCNCCN)c(CC=C(C)C)c(O)c3c(=O)c2c1CC=C(C)C` (configuration not stated), for which the MIC was 6.25 µg/mL (≈ 8.57 µM) with Candida albicans [2] and 12.5 µg/mL (≈ 17.1 µM) against Candida albicans [1]. Also, the Selectivity Index in data set [3] lay in the range of 13.2 to 26.4.

In turn, `C[C@@H]1[C@H](O)[C@@H](C)/C=C/C=C/C=C/C=C/C=C/C=C/C=C/[C@H](O[C@@H]2O[C@H](C)[C@@H](O)[C@H](N)[C@@H]2O)C[C@@H]2O[C@](O)(C[C@@H](O)C[C@@H](O)[C@H](O)CC[C@@H](O)C[C@@H](O)CC(=O)O[C@H]1C)C[C@H](O)[C@H]2C(=O)O` [AMPHOTERICIN B] yielded an MIC against Candida albicans [1] of 0.2 µg/mL (≈ 0.216 µM).

In the case of `COc1c(OCC(O)CNCCNCCNCCN)cc2oc3cc(OCC(O)CNCCNCCNCCN)c(CC=C(C)C)c(O)c3c(=O)c2c1CC=C(C)C` (configuration not stated), the results for the MIC in the data set with Candida albicans [2] and in the data set on Candida albicans [1] were 12.5 µg/mL (≈ 15.3 µM) and 25 µg/mL (≈ 30.7 µM), respectively. For the same molecule, in data set [3], the Selectivity Index lay in the range of 14.9 to 29.8.

In the case of `COc1c(OCC2CO2)cc2oc3cc(OCC4CO4)c(CC=C(C)C)c(O)c3c(=O)c2c1CC=C(C)C` (configuration not stated), the minimum inhibitory concentration (MIC) against Candida albicans [2] and with Candida albicans [1] was greater than 50 µg/mL each time.

`COc1c(OCC(O)CN2CCCCC2)cc2oc3cc(OCC(O)CN4CCCCC4)c(CC=C(C)C)c(O)c3c(=O)c2c1CC=C(C)C` (configuration not stated): the MIC in the data set with Candida albicans [2] and in the data set on Candida albicans [1] was 6.25 µg/mL (≈ 9.02 µM) each time. In data set [3], the Selectivity Index worked out at 5.1. Also, in data set [4], the pKa came out at 11.2.

As to `COC(=O)[C@H](CCCNC(=N)N)NC(=O)[C@H](CCCNC(=N)N)NC(=O)COc1cc2oc3cc(OCC(=O)N[C@@H](CCCNC(=N)N)C(=O)N[C@@H](CCCNC(=N)N)C(=O)OC)c(OC)c(CC=C(C)C)c3c(=O)c2c(O)c1CC=C(C)C`, the minimal inhibitory concentration (MIC) was 6.25 µg/mL (≈ 5.3 µM) against Candida albicans [2] and 12.5 µg/mL (≈ 10.6 µM) in the data set with Candida albicans [1]. Moreover, the Selectivity Index in data set [3] was in the range of 22.2 to 44.4.

As to `COc1c(OCC(O)CNCCNC(=N)N)cc2oc3cc(OCC(O)CNC(=N)N)c(CC=C(C)C)c(O)c3c(=O)c2c1CC=C(C)C` (configuration not stated), the MIC in the data set on Candida albicans [2] and against Candida albicans [1] was 6.25 µg/mL (≈ 9.14 µM) each time. Further, the Selectivity Index in data set [3] was determined as 8.6.

As for `COc1c(OCC(O)CN)cc2oc3cc(OCC(O)CN)c(CC=C(C)C)c(O)c3c(=O)c2c1CC=C(C)C` (configuration not stated), the minimum inhibitory concentration (MIC) against Candida albicans [2] and in the data set with Candida albicans [1] was 6.25 µg/mL (≈ 11.2 µM) in each case. Also, the Selectivity Index in data set [3] was found to be 7.9. The molecule also came in with a pKa in data set [4] of 10.5.

Turning to `COc1c(OCC(O)Cn2ccnc2)cc2oc3cc(OCC(O)Cn4ccnc4)c(CC=C(C)C)c(O)c3c(=O)c2c1CC=C(C)C` (configuration not stated), the minimal inhibitory concentration (MIC) in the data set with Candida albicans [2] and with Candida albicans [1] was 12.5 µg/mL (≈ 19 µM) throughout. Besides, in data set [3], the Selectivity Index was greater than 32.

For the molecule `COC(=O)[C@H](CCCNC(=N)N)NC(=O)COc1cc2oc3cc(OCC(=O)N[C@@H](CCCNC(=N)N)C(=O)OC)c(OC)c(CC=C(C)C)c3c(=O)c2c(O)c1CC=C(C)C`, the MIC with Candida albicans [2] and in the data set with Candida albicans [1] was 6.25 µg/mL (≈ 7.21 µM) each time. Also, the Selectivity Index in data set [3] worked out at 37.1.

As to `COc1c(OCC(O)CNCc2ccc(F)cc2)cc2oc3cc(OCC(O)CNCc4ccc(F)cc4)c(CC=C(C)C)c(O)c3c(=O)c2c1CC=C(C)C` (configuration not stated), the MIC against Candida albicans [2] and against Candida albicans [1] was 6.25 µg/mL (≈ 8.09 µM) throughout. Moreover, the Selectivity Index in data set [3] was greater than 64.

As to `CCCC[N+](C)(CCCC)CC(O)COc1cc2oc3cc(OCC(O)C[N+](C)(CCCC)CCCC)c(OC)c(CC=C(C)C)c3c(=O)c2c(O)c1CC=C(C)C.[I-].[I-]` (configuration not stated), the MIC against Candida albicans [2] and in the data set with Candida albicans [1] was 6.25 µg/mL each time. The Selectivity Index in data set [3] is 5.3.

In the data set with Candida albicans [1], `CC[C@@H]([C@H](C)O)n1ncn(-c2ccc(N3CCN(c4ccc(OC[C@@H]5CO[C@@](Cn6cncn6)(c6ccc(F)cc6F)C5)cc4)CC3)cc2)c1=O` [POSACONAZOLE] returned an MIC of 12.5 µg/mL (≈ 17.8 µM).

For the molecule `COc1c(OCC(=O)N[C@@H](CCCNC(=N)N)C(N)=O)cc2oc3cc(OCC(=O)N[C@@H](CCCNC(=N)N)C(N)=O)c(CC=C(C)C)c(O)c3c(=O)c2c1CC=C(C)C`, the MIC in the data set with Candida albicans [2] and in the data set on Candida albicans [1] was 6.25 µg/mL (≈ 7.47 µM) throughout. Also, the Selectivity Index in data set [3] worked out at 20.5.

On to `COc1c(OCC(O)CN(C)Cc2ccccc2)cc2oc3cc(OCC(O)CN(C)Cc4ccccc4)c(CC=C(C)C)c(O)c3c(=O)c2c1CC=C(C)C` (configuration not stated), for which the results for the minimum inhibitory concentration (MIC) against Candida albicans [2] and with Candida albicans [1] were 12.5 µg/mL (≈ 16.3 µM) and 6.25 µg/mL (≈ 8.17 µM), respectively. For the same molecule, the Selectivity Index in data set [3] was greater than 32.

The values are drawn from ChEMBL document CHEMBL4028907, “Semisynthesis and Biological Evaluation of Xanthone Amphiphilics as Selective, Highly Potent Antifungal Agents to Combat Fungal Resistance” (J Med Chem, 2017).
